Screens: PubChem, SRMLSC
Shown is part of a subset that was picked to be rich in hits.
bCat KO growth: beta-catenin-lacking colon tumor cell growth suppression | HCT116 beta-catenin knockout viability, CellTiter-Glo, 60 h; hits give low values | viability, % at 10 µM | 140,000 tested, 1.5% active;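 active = viability at or under a set limit, the compound median less 4 SD, cut at about 6% in these data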;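 also: 0% = Hyamine 1622 control at 20 µM and 100% = untreated cell control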
HUVEC inhibit: inhibitors of human endothelial cell proliferation; HUVEC proliferation, CellTiter-Glo luminescence, 72 h; hits give low values; viability, % at 10 µM (by protocol); 86,000 tested, 1.1% active;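 active = viability at or below 30%; inactive = viability above 30%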;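 also: 100% = median luminescence of DMSO-only cell control wells on each plate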
H69AR inhibit: blocks growth of human H69AR lung tumor cells; H69AR lung tumor viability, ATP luminescence, 72 h; hits give low values; viability, % at 10 µM; 85,000 tested, 6% active; AID 598;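 active = viability at or below 40%; inactive = viability above 40%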;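 also: multidrug resistant small cell line overexpressing MRP-1 efflux transporter; 100% = mean luminescence of untreated control wells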
PTEN del growth: PTEN-deleted cell growth suppression | AID 827 | viability, % at 10 µM | 140,000 tested, 1.2% active | HCT116 PTEN-null viability, CellTiter-Glo, 60 h; hits give low values;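 active = viability at or below a set limit, 4 SD under the median of all tested compounds, cut at about 3.7% in these data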;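 also: PTEN knockout HCT116 line with beta catenin targeted HCT116 as companion control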
Fibroblast inh: blocks proliferation of human lung fibroblasts; LL 47 human lung fibroblast viability, ATP luminescence; hits give low values; viability, % at 10 µM; 85,000 tested, 1.1% active; AID 719;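 active = viability at or below 50% in the single dose screen; inactive = viability above 50%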;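 also: compound exposure lasted 72 h before the ATP readout; 100% = median luminescence of untreated cell-only wells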
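Test system: LL 47 human lung fibroblasts / Quantity: 1,150 cells in each well / Medium: IMEM growth medium with 15% fetal bovine serum / Incubation: 72 h compound exposure at 37 °C after overnight plating / Detection: CellTiter-Glo luminescence measuring cellular ATP / Read-out: % viability versus median cells-only luminescence / Benchmarks: cell-only wells, no compound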
Numbers without * were called inactive; · = no result given.

SMILES	bCat KO growth	HUVEC inhibit	H69AR inhibit	PTEN del growth	Fibroblast inh
Cn1cc(CN2CCc3ccccc3C2)c2ccccc21	88.5	88.5	70.3	90.0	94.6
CC(Sc1ncnc2ccccc12)C(=O)Nc1ccc2c(c1)OCCO2 (stereo unspecified)	82.8	·	·	67.2	·
Cc1cc(N2CCCCC2)nc(NCc2ccccc2)n1	6.0*	40.2	16.1*	8.0	66.6
CCOc1cc(C#N)c(NC(=O)c2ccco2)cc1OCC	33.1	56.8	30.6*	33.2	80.4
CCNC(=S)NNC(=O)CCn1cc(C)cn1	89.7	·	·	99.5	·
Cc1ccc(NC(=O)Cn2nnc(-c3ccccc3NC(=O)c3cccs3)n2)cc1	4.0*	18.6*	6.8*	3.4*	46.4*
Oc1ccc(CN2CCN(c3ccccc3)CC2)c2cccnc12	3.0*	89.2	23.2*	2.8*	25.5*
COc1ccc2cc(C(c3nnnn3C3CCCCC3)N3CCCCCC3)c3nnnn3c2c1 (stereo unspecified)	·	84.7	35.2*	·	87.5
Cc1sc2nc(SCC(=O)N3CCCCC3)[nH]c(=O)c2c1C	86.9	83.8	77.2	87.5	101.6
CCN(CC)c1ccc(NC(=O)c2cccnc2)c(C)c1	49.3	88.9	39.7*	38.0	99.4
CC(=O)CSc1nsc(SCC(C)=O)c1C#N	67.2	88.8	30.9*	70.1	·
Cc1cc(C(=O)CSc2nnc(Nc3ccccc3F)s2)c(C)n1CC1CCCO1 (stereo unspecified)	81.6	87.4	92.1	87.8	102.2
C/C(=N\NC(=O)C(c1ccccc1)c1ccccc1)c1ccccn1	4.3*	·	·	5.1	·
O=C1OC(c2ccccc2)c2ccc3ccccc3c21 (stereo unspecified)	90.6	·	·	86.6	·
O=c1cc(CSc2nc(NCc3ccccc3)c3ccccc3n2)nc2ccc(Cl)cn12	65.5	·	·	73.1	·
COc1ccc(CCC(=O)Nc2cc(Cl)ccc2OC)cc1	69.0	82.4	24.2*	68.8	90.9
O=C(O)c1ccccc1SC1CC(=O)N(c2ccccc2)C1=O (stereo unspecified)	96.8	·	·	104.2	·
COc1cc(OC)cc(C(=O)NCCCN2CCN(CCCNC(=O)c3cc(OC)cc(OC)c3)CC2)c1	74.5	·	·	85.9	·
CCOc1ccccc1C1C(C(=O)OC)=C(N)OC2=C1C(=O)CCC2 (stereo unspecified)	96.5	110.5	86.4	104.4	102.1
CCCOc1ccc(/C=c2\sc3nc(-c4ccco4)nn3c2=O)cc1OCC	94.1	82.3	89.1	93.8	91.3
Cn1cc(-c2nnc(-c3ccccc3)o2)c2ccccc21	84.1	18.5*	53.7	81.9	59.5
Cc1cc(NC(=O)CSc2nc3c(c(=O)n(C)c(=O)n3C)n2C(C)C)no1	98.4	100.5	89.9	103.4	97.4
CC1CCN(S(=O)(=O)c2ccc(Cl)cc2)CC1	97.7	92.1	88.2	93.7	93.9
COc1ccc(C(=O)N(NC(=O)Oc2ccccc2)C(C)(C)C)cc1	96.8	·	·	101.2	·
Cc1ccccc1-c1nnc(-c2ccccc2)o1	88.1	99.8	92.0	85.4	93.2
SMILES	bCat KO growth	HUVEC inhibit	H69AR inhibit	PTEN del growth	Fibroblast inh
CCSc1nnc(NC(=O)C(CC)(C(F)(F)F)C(F)(F)F)s1	76.6	73.4	35.6*	68.8	94.6
O=C1OC(Nc2cc(Br)cc3cccnc23)c2ccccc21 (stereo unspecified)	88.3	·	·	92.9	·
CSc1nc(N2CCOCC2)c2ccccc2n1	86.4	97.5	80.9	91.8	96.5
COc1ccc(N=c2oc3c(OC)cccc3cc2C(=O)NCc2ccco2)cc1OC	83.6	56.0	36.3*	82.1	90.2
CCC1(C)Cc2c(sc3c2c(=O)n(C)c2nnc(SCC(=O)c4ccccc4)n32)CO1 (stereo unspecified)	·	83.0	4.2*	·	35.2*
COc1ccc(Br)cc1/C=C/C(=O)c1ccc(NC(C)=O)cc1	4.9*	·	·	1.3*	·
CC(C)CC(=O)/C(=C\c1ccc(Cl)cc1Cl)n1cncn1	1.6*	·	·	1.3*	·
Cc1cc(C)cc(C(=O)N2CC(=O)Nc3ccccc32)c1	18.1	44.8	35.4*	15.8	49.8*
O=C(CC(Nc1ccc(F)cc1)C(=O)O)c1ccccc1 (stereo unspecified)	78.2	99.3	95.6	84.8	108.4
CCC(Sc1nc2n[nH]c(C)c2c(=N)n1-c1ccc(C)c(Cl)c1)C(=O)N1CCOCC1 (stereo unspecified)	74.9	57.8	25.6*	72.0	75.1
COc1ccccc1CNCC(O)Cn1c2ccccc2c2ccccc21 (stereo unspecified)	1.5*	·	·	1.4*	·
CCCCNC(=O)c1ccc2c(SCC(=O)O)c3c(nc2c1)CCCC3	79.2	·	·	101.7	·
COC(=O)C1=C(C)NC2=C(C(=O)CCC2)C1c1ccsc1 (stereo unspecified)	105.0	99.9	79.4	87.5	107.4
COc1ccc(N2CCN(Cc3nc(N)nc(Nc4ccc(C)c(Cl)c4)n3)CC2)cc1	0.8*	64.0	23.0*	1.4*	97.6
COc1ccc(O)c(-c2cc(C(F)(F)C(F)F)nc(-c3ccccc3)n2)c1	92.7	80.1	33.6*	74.5	94.4
CCN(CC)Cc1c(O)ccc2c([N+](=O)[O-])c(C)n(-c3ccc(OC)cc3)c12	78.9	64.3	38.6*	82.9	93.2
O=c1[nH]cc(COCc2ccccc2)c(=O)[nH]1	2.6*	84.0	110.5	4.3	100.1
CC(C)CNc1nnnc2c1sc1nc(N3CCOCC3)c3c(c12)CC(C)(C)SC3	45.1	·	·	40.9	·
Clc1cc(NCc2cccs2)ccc1N1CCOCC1	84.6	107.8	99.1	90.2	96.8
COc1cccc(N2CCN(c3ncnc4c3[nH]c3ccc(F)cc34)CC2C)c1 (stereo unspecified)	2.0*	2.3*	4.0*	1.6*	1.9*
COc1ccccc1Cn1c(=O)c2ccccc2n2c(Sc3ncnc4sccc34)nnc12	8.7	75.0	1.4*	5.1	56.4
COCCCN1C(=O)c2[nH]nc(-c3ccccc3O)c2C1c1ccc(Cl)cc1 (stereo unspecified)	42.3	89.0	·	36.2	88.8
COc1ccc(C(=S)Nc2ccc(C)cc2)cc1	83.3	·	·	104.7	·
Cc1ccc(-n2ncc3c(=O)[nH]c(SCC(=O)N4CCN(c5ccccc5)CC4)nc32)cc1	90.6	98.3	58.9	91.3	98.2
COc1ccc2o/c(=N/NC(=S)Nc3ccccc3)c(C(N)=O)cc2c1	94.6	·	·	89.0	·
CCCCCCc1cc2cc(C(=O)Nc3ccc(OC)cc3)c(=O)oc2cc1O	65.8	·	·	56.8	·
Cc1ccc(N2C(N)=C(C#N)C(c3ccsc3)C3=C2CC(C)(C)CC3=O)cc1 (stereo unspecified)	74.7	83.6	48.1	75.5	86.6
CCn1c(SCC(=O)Nc2nc(-c3ccc(C)cc3)cs2)nnc1-c1ccccc1O	15.3	69.6	29.4*	19.3	97.2
COC(=O)C(C)NC(=O)c1ccc(C(C)(C)C)cc1 (stereo unspecified)	92.2	·	·	102.4	·
